Laboratory results: ChEMBL document CHEMBL3608279, “Discovery and Characterization of a Water-Soluble Prodrug of a Dual Inhibitor of Bacterial DNA Gyrase and Topoisomerase IV” (ACS Med Chem Lett, 2015)
In brackets after ≈: the same amount, converted by molar mass.

Key:
Plasma [1] = assay: Drug uptake in rat plasma at 1 mg/kg, iv measured at 4 hrs by LC-MS/MS analysis; assay type: ADME, organism-based; settings: in vivo
Method in brief: (§1)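 Single IV dose, 1 mg/kg nominal, given to rat, dog and monkey. Plasma sampled over time for both prodrug and parent, with the parent exposure expressed as AUC. Dosing the parent itself IV at the same nominal dose served as the comparator.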

Streptococcus pneumoniae = assay: Antibacterial activity against Streptococcus pneumoniae ATCC 10015; assay type: functional
Staphylococcus aureus [2] = assay: Antibacterial activity against Staphylococcus aureus ATCC 29213; assay type: functional
Enterococcus faecium = assay: Antibacterial activity against Enterococcus faecium ATCC 49624; assay type: functional
Plasma [3] = assay: Drug uptake in dog plasma at 1 mg/kg, iv measured at 4 hrs by LC-MS/MS analysis; assay type: ADME, organism-based, Canis lupus familiaris; settings: in vivo; method in brief: as §1
Staphylococcus aureus [4] = assay: Antibacterial activity against methicillin/levofloxacin-resistant Staphylococcus aureus 156 in po dosed neutropenic CD1 mouse pneumonia model assessed as decrease in bacterial burden in lung administered as bid measured after 24 hrs; assay type: functional; settings: for MIC: Staphylococcus aureus, 156, Lung
Method in brief: (§2)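 Neutropenic female CD-1 mice, 6 per group, infected in the lung with the MRSA isolate. Oral dosing began 3 h after challenge at 7.5, 15 and 30 mg/kg BID. Lungs were taken after 24 h of treatment and bacterial burden counted as CFU. Early-control and vehicle-treated groups served as reference. The levofloxacin comparator was given TID subcutaneously.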

Topoisomerase IV = Topoisomerase IV (Staphylococcus aureus, UniProt P0C1S7+P0C1U9); assay: Inhibition of Staphylococcus aureus DNA topoisomerase 4; assay type: protein-complex assay
Topoisomerase IV, sequence (P0C1U9 whole entry): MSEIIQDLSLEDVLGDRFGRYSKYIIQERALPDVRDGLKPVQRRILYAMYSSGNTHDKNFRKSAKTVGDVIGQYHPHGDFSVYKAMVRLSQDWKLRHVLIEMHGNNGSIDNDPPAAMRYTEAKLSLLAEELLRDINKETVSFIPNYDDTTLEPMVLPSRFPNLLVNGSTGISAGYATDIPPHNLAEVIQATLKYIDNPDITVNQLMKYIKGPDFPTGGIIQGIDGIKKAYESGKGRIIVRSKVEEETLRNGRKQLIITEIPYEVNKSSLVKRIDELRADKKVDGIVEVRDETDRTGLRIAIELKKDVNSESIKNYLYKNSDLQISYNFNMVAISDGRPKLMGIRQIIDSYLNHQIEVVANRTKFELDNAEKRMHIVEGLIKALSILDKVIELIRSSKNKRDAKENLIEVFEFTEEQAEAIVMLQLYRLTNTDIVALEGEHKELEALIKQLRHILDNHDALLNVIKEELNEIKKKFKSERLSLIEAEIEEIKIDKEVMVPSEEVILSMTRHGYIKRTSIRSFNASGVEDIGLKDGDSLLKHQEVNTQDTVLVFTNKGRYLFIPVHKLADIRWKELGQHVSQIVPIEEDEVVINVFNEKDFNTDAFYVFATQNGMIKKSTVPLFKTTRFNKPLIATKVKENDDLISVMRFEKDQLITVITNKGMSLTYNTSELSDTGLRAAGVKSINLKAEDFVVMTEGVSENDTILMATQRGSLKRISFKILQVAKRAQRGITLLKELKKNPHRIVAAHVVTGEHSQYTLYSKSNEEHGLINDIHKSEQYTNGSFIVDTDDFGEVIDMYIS
Topoisomerase IV, sequence (P0C1S7 whole entry): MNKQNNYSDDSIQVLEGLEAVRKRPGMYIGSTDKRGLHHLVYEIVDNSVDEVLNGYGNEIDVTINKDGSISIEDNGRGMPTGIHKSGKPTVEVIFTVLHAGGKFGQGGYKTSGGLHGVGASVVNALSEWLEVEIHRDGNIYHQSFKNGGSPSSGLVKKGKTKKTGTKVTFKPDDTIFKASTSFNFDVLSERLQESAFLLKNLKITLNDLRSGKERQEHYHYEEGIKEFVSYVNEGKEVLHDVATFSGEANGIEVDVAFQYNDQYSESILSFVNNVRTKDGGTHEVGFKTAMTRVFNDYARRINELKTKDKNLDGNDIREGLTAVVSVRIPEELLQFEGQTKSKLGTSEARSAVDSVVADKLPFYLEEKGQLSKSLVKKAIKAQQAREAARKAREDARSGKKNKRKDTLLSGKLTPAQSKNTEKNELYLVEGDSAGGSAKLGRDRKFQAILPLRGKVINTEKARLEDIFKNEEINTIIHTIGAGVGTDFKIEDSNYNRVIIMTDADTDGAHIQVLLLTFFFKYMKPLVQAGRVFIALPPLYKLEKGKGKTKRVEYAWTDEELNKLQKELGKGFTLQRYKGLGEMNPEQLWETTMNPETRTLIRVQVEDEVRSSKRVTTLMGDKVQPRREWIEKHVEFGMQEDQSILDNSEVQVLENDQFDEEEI

Plasma [5] = assay: Drug uptake in monkey plasma at 30 mg/kg, po by LC-MS/MS analysis; assay type: ADME, organism-based, Macaca mulatta; settings: rhesus monkey, in vivo
Method in brief: (§3)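 Prodrug given orally to rat and dog at 3 mg/kg and to monkey at 30 mg/kg. Plasma parent exposure measured, with oral dosing of the parent at the same nominal dose as comparator.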

DNA gyrase = DNA gyrase (Staphylococcus aureus, UniProt P0A0K8+P20831); assay: Inhibition of Staphylococcus aureus DNA gyrase; assay type: protein-complex assay
DNA gyrase, sequence (P0A0K8 whole entry): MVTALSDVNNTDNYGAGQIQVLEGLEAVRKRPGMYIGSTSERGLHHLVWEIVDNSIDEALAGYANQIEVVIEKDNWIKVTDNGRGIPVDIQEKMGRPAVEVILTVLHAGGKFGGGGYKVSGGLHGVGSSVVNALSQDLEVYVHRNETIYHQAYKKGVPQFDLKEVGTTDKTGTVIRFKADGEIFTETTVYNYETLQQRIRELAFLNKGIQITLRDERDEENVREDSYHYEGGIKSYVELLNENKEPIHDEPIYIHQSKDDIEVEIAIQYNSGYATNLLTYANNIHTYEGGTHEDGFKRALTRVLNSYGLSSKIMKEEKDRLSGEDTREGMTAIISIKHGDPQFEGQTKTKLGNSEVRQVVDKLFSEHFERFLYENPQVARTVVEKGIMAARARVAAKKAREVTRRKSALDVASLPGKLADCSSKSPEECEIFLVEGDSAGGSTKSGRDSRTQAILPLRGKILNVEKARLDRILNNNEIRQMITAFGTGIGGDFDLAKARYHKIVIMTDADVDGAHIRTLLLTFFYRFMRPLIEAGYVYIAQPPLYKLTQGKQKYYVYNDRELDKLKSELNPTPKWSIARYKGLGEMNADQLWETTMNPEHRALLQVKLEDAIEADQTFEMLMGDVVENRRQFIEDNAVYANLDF
DNA gyrase, sequence (P20831 whole entry): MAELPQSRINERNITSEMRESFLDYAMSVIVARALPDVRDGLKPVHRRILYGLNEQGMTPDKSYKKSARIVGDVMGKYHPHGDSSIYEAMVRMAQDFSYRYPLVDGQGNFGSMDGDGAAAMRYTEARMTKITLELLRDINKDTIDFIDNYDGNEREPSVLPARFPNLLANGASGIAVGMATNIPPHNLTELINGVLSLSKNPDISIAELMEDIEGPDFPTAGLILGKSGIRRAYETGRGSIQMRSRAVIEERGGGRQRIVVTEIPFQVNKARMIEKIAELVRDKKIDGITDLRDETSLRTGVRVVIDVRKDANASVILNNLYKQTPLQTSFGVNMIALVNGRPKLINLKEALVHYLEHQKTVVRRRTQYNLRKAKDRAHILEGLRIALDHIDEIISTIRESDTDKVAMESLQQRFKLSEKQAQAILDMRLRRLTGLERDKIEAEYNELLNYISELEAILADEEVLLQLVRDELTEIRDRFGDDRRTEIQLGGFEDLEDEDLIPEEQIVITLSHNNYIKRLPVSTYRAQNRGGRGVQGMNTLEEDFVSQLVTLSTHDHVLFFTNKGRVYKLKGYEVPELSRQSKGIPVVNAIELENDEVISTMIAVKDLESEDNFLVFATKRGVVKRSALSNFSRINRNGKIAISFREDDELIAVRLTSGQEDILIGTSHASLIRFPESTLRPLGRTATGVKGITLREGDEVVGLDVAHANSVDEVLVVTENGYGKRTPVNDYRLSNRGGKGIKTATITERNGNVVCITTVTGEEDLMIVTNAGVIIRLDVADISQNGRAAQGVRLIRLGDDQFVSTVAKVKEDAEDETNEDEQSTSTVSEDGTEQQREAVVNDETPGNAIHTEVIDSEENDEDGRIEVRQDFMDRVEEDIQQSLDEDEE

Staphylococcus aureus [6] = assay: Antibacterial activity against methicillin-resistant Staphylococcus aureus 509 in po dosed neutropenic CD1 mouse pneumonia model assessed as decrease in bacterial burden in lung administered as bid measured after 24 hrs; assay type: functional; settings: for MIC: Staphylococcus aureus, 509, Lung; method in brief: as §2
Plasma [7] = assay: Drug uptake in rat plasma at 3 mg/kg, po by LC-MS/MS analysis; assay type: ADME, organism-based; settings: in vivo; method in brief: as §3
[8] = (§4) Apparent permeability across basolateral to apical side in MDCK cells; assay type: ADME, cell-based, Canis lupus familiaris; settings: dog
Method in brief: (§5)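 Papp measured in wild-type MDCK cells in both apical-to-basolateral and basolateral-to-apical directions; values expressed in units of 1 × 10–6 cm/sec.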

Enterococcus faecalis = assay: Antibacterial activity against Enterococcus faecalis ATCC 29212; assay type: functional
Plasma [9] = assay: Drug uptake in dog plasma at 3 mg/kg, po by LC-MS/MS analysis; assay type: ADME, organism-based, Canis lupus familiaris; settings: in vivo; method in brief: as §3
Plasma [10] = assay: Drug uptake in monkey plasma at 1 mg/kg, iv measured at 4 hrs by LC-MS/MS analysis; assay type: ADME, organism-based, Macaca mulatta; settings: rhesus monkey, in vivo; method in brief: as §1
[11] = (§6) Apparent permeability across apical to basolateral side in MDCK cells; assay type: ADME, cell-based, Canis lupus familiaris; settings: dog; method in brief: as §5
[12] = Prodrug conversion in monkey intestine S9 fractions assessed as formation of 1-ethyl-3-[6-fluoro-5-[2-(1-hydroxy-1-methyl-ethyl)pyrimidin-5-yl]-7-[(2R)-tetrahydrofuran-2-yl]-1H-benzimidazol-2-yl]urea by Michaelis-Menten plot analysis; assay type: ADME, tissue-based, Macaca mulatta; settings: rhesus monkey
Method in brief: (§7)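 Prodrug incubated across 1 to 1000 μM in liver and intestinal S9 fractions from rat, dog, monkey and human. Formation of the parent compound was followed to characterize conversion kinetics.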

Intestine = assay: Prodrug conversion in rat intestine S9 fractions assessed as formation of 1-ethyl-3-[6-fluoro-5-[2-(1-hydroxy-1-methyl-ethyl)pyrimidin-5-yl]-7-[(2R)-tetrahydrofuran-2-yl]-1H-benzimidazol-2-yl]urea by Michaelis-Menten plot analysis; assay type: ADME, tissue-based; method in brief: as §7
Staphylococcus aureus [13] = assay: Antibacterial activity against methicillin/levofloxacin-resistant Staphylococcus aureus 156 in neutropenic CD1 mouse pneumonia model assessed as decrease in bacterial burden in lung at 30 mg/kg, po bid measured after 24 hrs; assay type: functional; method in brief: as §2
Plasma [14] = assay: Prodrug conversion in rat plasma assessed as formation of 1-ethyl-3-[6-fluoro-5-[2-(1-hydroxy-1-methyl-ethyl)pyrimidin-5-yl]-7-[(2R)-tetrahydrofuran-2-yl]-1H-benzimidazol-2-yl]urea at 1 mg/kg, iv measured at 4 hrs by LC-MS/MS analysis; assay type: ADME, organism-based; settings: in vivo; method in brief: as §1
[15] = Prodrug conversion in dog intestine S9 fractions assessed as formation of 1-ethyl-3-[6-fluoro-5-[2-(1-hydroxy-1-methyl-ethyl)pyrimidin-5-yl]-7-[(2R)-tetrahydrofuran-2-yl]-1H-benzimidazol-2-yl]urea by Michaelis-Menten plot analysis; assay type: ADME, tissue-based, Canis lupus familiaris; method in brief: as §7
Plasma [16] = assay: Prodrug conversion in dog plasma assessed as formation of 1-ethyl-3-[6-fluoro-5-[2-(1-hydroxy-1-methyl-ethyl)pyrimidin-5-yl]-7-[(2R)-tetrahydrofuran-2-yl]-1H-benzimidazol-2-yl]urea at 1 mg/kg, iv measured at 4 hrs by LC-MS/MS analysis; assay type: ADME, organism-based, Canis lupus familiaris; settings: in vivo; method in brief: as §1
Liver [17] = assay: Prodrug conversion in dog liver S9 fractions assessed as formation of 1-ethyl-3-[6-fluoro-5-[2-(1-hydroxy-1-methyl-ethyl)pyrimidin-5-yl]-7-[(2R)-tetrahydrofuran-2-yl]-1H-benzimidazol-2-yl]urea by Michaelis-Menten plot analysis; assay type: ADME, subcellular, Canis lupus familiaris, Liver S9 fraction; method in brief: as §7
Plasma [18] = assay: Prodrug conversion in monkey plasma assessed as formation of 1-ethyl-3-[6-fluoro-5-[2-(1-hydroxy-1-methyl-ethyl)pyrimidin-5-yl]-7-[(2R)-tetrahydrofuran-2-yl]-1H-benzimidazol-2-yl]urea at 1 mg/kg, iv measured at 4 hrs by LC-MS/MS analysis; assay type: ADME, organism-based, Macaca mulatta; settings: rhesus monkey, in vivo; method in brief: as §1
Plasma [19] = assay: Prodrug conversion in rat plasma assessed as formation of 1-ethyl-3-[6-fluoro-5-[2-(1-hydroxy-1-methyl-ethyl)pyrimidin-5-yl]-7-[(2R)-tetrahydrofuran-2-yl]-1H-benzimidazol-2-yl]urea at 3 mg/kg, po by LC-MS/MS analysis; assay type: ADME, organism-based; settings: in vivo; method in brief: as §3
[20] = Aqueous solubility of the compound at pH 7; assay type: physicochemical; settings: buffer
Liver [21] = assay: Prodrug conversion in rat liver S9 fractions assessed as formation of 1-ethyl-3-[6-fluoro-5-[2-(1-hydroxy-1-methyl-ethyl)pyrimidin-5-yl]-7-[(2R)-tetrahydrofuran-2-yl]-1H-benzimidazol-2-yl]urea by Michaelis-Menten plot analysis; assay type: ADME, subcellular, Liver S9 fraction; method in brief: as §7
MDCK [22] = assay: as §4; assay type: ADME, cell-based, Canis lupus familiaris; settings: dog; method in brief: as §5
[23] = Prodrug conversion in human intestine S9 fractions assessed as formation of 1-ethyl-3-[6-fluoro-5-[2-(1-hydroxy-1-methyl-ethyl)pyrimidin-5-yl]-7-[(2R)-tetrahydrofuran-2-yl]-1H-benzimidazol-2-yl]urea by Michaelis-Menten plot analysis; assay type: ADME, tissue-based; method in brief: as §7
Liver [24] = assay: Prodrug conversion in human liver S9 fractions assessed as formation of 1-ethyl-3-[6-fluoro-5-[2-(1-hydroxy-1-methyl-ethyl)pyrimidin-5-yl]-7-[(2R)-tetrahydrofuran-2-yl]-1H-benzimidazol-2-yl]urea by Michaelis-Menten plot analysis; assay type: ADME, subcellular, Liver S9 fraction; method in brief: as §7
Plasma [25] = assay: Prodrug conversion in monkey plasma assessed as formation of 1-ethyl-3-[6-fluoro-5-[2-(1-hydroxy-1-methyl-ethyl)pyrimidin-5-yl]-7-[(2R)-tetrahydrofuran-2-yl]-1H-benzimidazol-2-yl]urea at 30 mg/kg, po by LC-MS/MS analysis; assay type: ADME, organism-based, Macaca mulatta; settings: rhesus monkey, in vivo; method in brief: as §3
Plasma [26] = assay: Prodrug conversion in dog plasma assessed as formation of 1-ethyl-3-[6-fluoro-5-[2-(1-hydroxy-1-methyl-ethyl)pyrimidin-5-yl]-7-[(2R)-tetrahydrofuran-2-yl]-1H-benzimidazol-2-yl]urea at 3 mg/kg, po by LC-MS/MS analysis; assay type: ADME, organism-based, Canis lupus familiaris; settings: in vivo; method in brief: as §3
[27] = Prodrug conversion in monkey liver S9 fractions assessed as formation of 1-ethyl-3-[6-fluoro-5-[2-(1-hydroxy-1-methyl-ethyl)pyrimidin-5-yl]-7-[(2R)-tetrahydrofuran-2-yl]-1H-benzimidazol-2-yl]urea by Michaelis-Menten plot analysis; assay type: ADME, subcellular, Macaca mulatta, Liver S9 fraction; settings: rhesus monkey; method in brief: as §7
MDCK [28] = assay: as §6; assay type: ADME, cell-based, Canis lupus familiaris; settings: dog; method in brief: as §5
Staphylococcus aureus [29] = assay: Antibacterial activity against methicillin-resistant Staphylococcus aureus 509 in neutropenic CD1 mouse pneumonia model assessed as decrease in bacterial burden in lung at 30 mg/kg, po bid measured after 24 hrs; assay type: functional; method in brief: as §2

In the case of CCNC(=O)Nc1nc2cc(-c3cnc(C(C)(C)O)nc3)c(F)c([C@H]3CCCO3)c2[nH]1, the Drug uptake (Plasma [1]) is reported as “Active”, the MIC (Streptococcus pneumoniae) is reported as no more than 0.008 µg/mL and the MIC (Staphylococcus aureus [2]) is reported as 0.016 µg/mL (≈ 0.0373 µM). For the same compound, the MIC (Enterococcus faecium) was 0.063 µg/mL (≈ 0.147 µM), the Drug uptake (Plasma [3]) was “Active” and the MIC (Staphylococcus aureus [4]) was 0.06 µg/mL (≈ 0.14 µM). The Ki (Topoisomerase IV) was 12 nM, the Drug uptake (Plasma [5]) was “Active” and the Ki (DNA gyrase) was less than 9 nM. The MIC (Staphylococcus aureus [6]) was 0.06 µg/mL (≈ 0.14 µM), the Drug uptake (Plasma [7]) was “Active” and the Papp B→A [8] was 16.3 ×10⁻⁶ cm/s. For the same compound, the MIC (Enterococcus faecalis) was 0.016 µg/mL (≈ 0.0373 µM), the Drug uptake (Plasma [9]) was “Active” and the Drug uptake (Plasma [10]) was “Active”. The Papp A→B [11] was 9.5 ×10⁻⁶ cm/s.
Work on CCNC(=O)Nc1nc2cc(-c3cnc(C(C)(C)OP(=O)(O)O)nc3)c(F)c([C@H]3CCCO3)c2[nH]1 yielded a Km [12] of 5180 µM, a Vmax [12] of 1974 pmol/min/mg and a Km (Intestine) of 736 µM. For the same compound, the Vmax (Intestine) was 958 pmol/min/mg, the MIC (Streptococcus pneumoniae) was 0.25 µg/mL (≈ 0.492 µM) and the MIC (Staphylococcus aureus [2]) was 8 µg/mL (≈ 15.7 µM). The Activity (Staphylococcus aureus [13]) was greater than 3 deltalog10CFU, the MIC (Enterococcus faecium) was 4 µg/mL (≈ 7.87 µM) and the Activity (Staphylococcus aureus [4]) was “Dose-dependent effect”. For the same compound, the Drug metabolism (Plasma [14]) was “metabolite_detected”, the Km [15] was 998 µM and the Vmax [15] was 1162 pmol/min/mg. The Drug metabolism (Plasma [16]) was “metabolite_detected”, the Ki (Topoisomerase IV) was 30 nM and the Km (Liver [17]) was 256 µM. The Vmax (Liver [17]) was 19.3 pmol/min/mg, the Drug metabolism (Plasma [18]) was “metabolite_detected” and the Drug metabolism (Plasma [19]) was “metabolite_detected”. It also gave a solubility [20] of 75 mg/mL (≈ 148000 µM), a Ki (DNA gyrase) of less than 9 nM and a Km (Liver [21]) of 49.8 µM. The Vmax (Liver [21]) was 45.5 pmol/min/mg, the Activity (Staphylococcus aureus [6]) was “Dose-dependent effect” and the Papp (MDCK [22]) was “impermeable”. The MIC (Enterococcus faecalis) was 1 µg/mL (≈ 1.97 µM), the Vmax [23] was greater than 1000 pmol/min/mg and the Km (Liver [24]) was 137 µM. The Vmax (Liver [24]) was 45.8 pmol/min/mg, the Drug metabolism (Plasma [25]) was “metabolite_detected” and the Drug metabolism (Plasma [26]) was “metabolite_detected”. The Km [27] was 122 µM, the Vmax [27] was 25.2 pmol/min/mg and the Papp (MDCK [28]) was “impermeable”. For the same compound, the Activity (Staphylococcus aureus [29]) was greater than 3 deltalog10CFU.
Work on C[C@H]1COc2c(N3CCN(C)CC3)c(F)cc3c(=O)c(C(=O)O)cn1c23.C[C@H]1COc2c(N3CCN(C)CC3)c(F)cc3c(=O)c(C(=O)O)cn1c23.O [LEVOFLOXACIN] yielded an MIC (Staphylococcus aureus [4]) of 8 µg/mL and an MIC (Staphylococcus aureus [6]) of 0.25 µg/mL.
